Reference: ChEMBL document CHEMBL4346679, “N, N', N″-trisubstituted guanidines: Synthesis, characterization and evaluation of their leishmanicidal activity” (Eur J Med Chem, 2019)
Activity calls are given as the source filed them. No cut-off for these calls is given here.

Experiments:
[1] = system: Leishmania amazonensis; assay: Antileishmanial activity against promastigote stage of Leishmania amazonensis MPRO/BR/1972/M1841-LV-79 assessed as parasite growth inhibition after 72 hrs by MTT assay; type: functional, organism-based; conditions: MPRO/BR/1972/M1841-LV-79, 72 h
How it was run: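 Promastigotes at 1 × 10^7/mL in LIT + 10% FBS were exposed 72 h at 28 °C to ten concentrations, 0.5–100 µM (final DMSO 0.1%). Viability was read by MTT, with formazan dissolved in SDS-HCl and absorbance at 570 nm. Run in triplicate; IC50 from nonlinear regression.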

[2] = system: Leishmania amazonensis; assay: Antileishmanial activity against Leishmania amazonensis MPRO/BR/1972/M1841-LV-79 amastigotes infected in mouse peritoneal macrophages assessed as parasite growth inhibition after 24 hrs by Giemsa staining-based microscopic method; type: functional, organism-based; conditions: MPRO/BR/1972/M1841-LV-79, 24 h
How it was run: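 Peritoneal macrophages (3 × 10^5/well on coverslips, RPMI 1640 + 10% FBS) adhered 4 h at 37 °C, 5% CO2, then infected with stationary-phase promastigotes at 5:1 for 4 h. After washing, cells were cultured 18 h, then treated 24 h with compounds or reference drugs. Cells were methanol-fixed and Giemsa-stained. Infection index = % infected macrophages × mean amastigotes per infected cell. IC50 was fitted by regression.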

[3] = Cytotoxicity against mouse peritoneal macrophages assessed as decrease in cell viability after 24 hrs by MTT assay; type: cell-based, Peritoneal macrophage
How it was run: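 Peritoneal macrophages (1 × 10^5/well) in RPMI 1640 with 10% FBS, 25 mM HEPES and 2 mM L-glutamine were pre-incubated 4 h. They were then exposed to compounds for 24 h at 37 °C, 5% CO2. Viability was read by MTT; CC50 determined.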

[4] = Safety index, ratio of CC50 for mouse peritoneal macrophage to IC50 for promastigote stage of Leishmania amazonensis MPRO/BR/1972/M1841-LV-79; type: toxicity; conditions: read-out: Ratio CC50/IC50
[5] = Safety index, ratio of CC50 for mouse peritoneal macrophages to IC50 for Leishmania amazonensis MPRO/BR/1972/M1841-LV-79 amastigotes infected in mouse peritoneal macrophages; type: toxicity; conditions: read-out: Ratio CC50/IC50
[6] = system: Leishmania amazonensis; assay: Antileishmanial activity against promastigote stage of Leishmania amazonensis MPRO/BR/1972/M1841-LV-79 infected in Balb/c mouse assessed as reduction in parasitic load at 0.13 mg/kg, ip administered once daily for 15 days by limiting dilution method relative to control; type: functional; set-up: scale not given: the % may be the effect or the level left
How it was run: (§1)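 Footpad-infected female BALB/c mice (1 × 10^7 parasites/mL promastigotes; 5 per group) were treated from six weeks post-infection. Dosing was daily ip for 15 days: 0.13 or 0.25 mg/kg/day (PBS, 0.1% DMSO), AmpB 2 mg/kg/day, or PBS vehicle. Skin-lesion parasite burden was quantified after treatment by limiting dilution and compared with untreated infected mice. Data are mean ± SD.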

[7] = system: Leishmania amazonensis; assay: Antileishmanial activity against promastigote stage of Leishmania amazonensis MPRO/BR/1972/M1841-LV-79 infected in Balb/c mouse assessed as reduction in volume of foot lesions at 0.13 to 0.25 mg/kg, ip administered once daily for 15 days measured every 5 days during compound dosing by caliper method; type: functional, organism-based
How it was run: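 Infected BALB/c mice (5 per group) were dosed daily ip for 15 days, starting six weeks after footpad inoculation: 0.13 or 0.25 mg/kg/day, AmpB 2 mg/kg/day, or PBS. Foot lesion thickness was measured with a dial caliper every 5 days.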

[8] = system: Leishmania amazonensis; assay: Antileishmanial activity against promastigote stage of Leishmania amazonensis MPRO/BR/1972/M1841-LV-79 infected in Balb/c mouse assessed as reduction in parasitic load at 0.25 mg/kg, ip administered once daily for 15 days by limiting dilution method relative to control; type: functional; set-up: scale not given: the % may be the effect or the level left; how it was run: as §1
[9] = system: Leishmania amazonensis; assay: Antileishmanial activity against Leishmania amazonensis MPRO/BR/1972/M1841-LV-79 amastigotes infected in mouse peritoneal macrophages assessed as reduction in number of intracellular amastigotes at 25 uM after 72 hrs by Giemsa staining-based microscopic method relative to control; type: functional; set-up: scale not given: the % may be the effect or the level left
How it was run: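 Infected peritoneal macrophages were treated with 25 µM of each compound, pentamidine or AmpB for 72 h. The infection index (% infected macrophages × amastigotes per infected macrophage) was compared with untreated infected cells. Data are given as mean ± SD.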

[10] = Mutagenicity in Swiss albino mouse assessed as frequency of micronucleated reticulocytes per 2000 cells at 25 mg/kg administered via gavage by acridine orange staining-based micronucleus test; type: toxicity, organism-based; conditions: in vivo, po
How it was run: (§2)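 Male Swiss albino mice (30 ± 4 g, 5 per group) were dosed by gavage at 25, 50 or 100 mg/kg. Controls: 0.5% hydroxyethylcellulose (negative) and ip cyclophosphamide 50 mg/kg (positive). Peripheral blood was placed on acridine orange (1 mg/mL) pre-stained slides heated at 70 °C. Fluorescence microscopy used 488 nm light; micronucleated cells were counted among 2000 reticulocytes per animal.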

[11] = Mutagenicity in Swiss albino mouse assessed as frequency of micronucleated reticulocytes per 2000 cells at 50 mg/kg administered via gavage by acridine orange staining-based micronucleus test; type: toxicity, organism-based; conditions: in vivo, po; how it was run: as §2
[12] = Mutagenicity in Swiss albino mouse assessed as frequency of micronucleated reticulocytes per 2000 cells at 100 mg/kg administered via gavage by acridine orange staining-based micronucleus test; type: toxicity, organism-based; conditions: in vivo, po; how it was run: as §2
[13] = system: Mus musculus; assay: Mutagenic index, ratio of test compound effect to hydroxyethylcellulose effect for Swiss albino mouse assessed as frequency of micronucleated reticulocytes per 2000 cells at 25 mg/kg administered via gavage; type: organism-based; conditions: in vivo, po
How it was run: (§3)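 Male Swiss albino mice (5 per group) received 25, 50 or 100 mg/kg by gavage. The negative control got 0.3 mL of 0.5% hydroxyethylcellulose; the positive control got cyclophosphamide 50 mg/kg ip. Micronucleated reticulocytes were counted per 2000 cells on acridine orange-stained slides. MI = treated MNRET ÷ negative-control MNRET.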

[14] = system: Mus musculus; assay: Mutagenic index, ratio of test compound effect to hydroxyethylcellulose effect for Swiss albino mouse assessed as frequency of micronucleated reticulocytes per 2000 cells at 50 mg/kg administered via gavage; type: organism-based; conditions: in vivo, po; how it was run: as §3
[15] = system: Mus musculus; assay: Mutagenic index, ratio of test compound effect to hydroxyethylcellulose effect for Swiss albino mouse assessed as frequency of micronucleated reticulocytes per 2000 cells at 100 mg/kg administered via gavage; type: organism-based; conditions: in vivo, po; how it was run: as §3
[16] = Toxicity in Balb/c mouse infected with promastigote stage of Leishmania amazonensis MPRO/BR/1972/M1841-LV-79 assessed as change in body weight at 0.13 to 0.25 mg/kg, ip administered once daily for 15 days measured during compound dosing; type: organism-based; conditions: in vivo, 360 h
[17] = system: Leishmania amazonensis; assay: Antileishmanial activity against promastigote stage of Leishmania amazonensis MPRO/BR/1972/M1841-LV-79 infected in Balb/c mouse assessed as increase in plasma bilirubin level at 0.13 to 0.25 mg/kg, ip administered once daily for 15 days measured during compound dosing; type: functional, organism-based
[18] = Renal toxicity in Balb/c mouse infected with promastigote stage of Leishmania amazonensis MPRO/BR/1972/M1841-LV-79 assessed as change in plasma creatinine level at 0.13 to 0.25 mg/kg, ip administered once daily for 15 days measured post-last dose; type: organism-based; conditions: in vivo, 360 h
How it was run: (§4)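 Female BALB/c mice (4 weeks old, 5 per group) were infected in the left hind footpad with 1 × 10^7 parasites/mL of infective promastigotes. After six weeks they received daily ip doses for 15 days: 0.13 or 0.25 mg/kg/day (from DMSO stock in PBS, 0.1% DMSO), AmpB 2 mg/kg/day in sterile water, or PBS. Controls were untreated infected and uninfected mice. At end of treatment, plasma bilirubin, AST, ALT, ALP, urea and creatinine were measured with commercial kits.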

[19] = Renal toxicity in Balb/c mouse infected with promastigote stage of Leishmania amazonensis MPRO/BR/1972/M1841-LV-79 assessed as change in plasma urea level at 0.13 to 0.25 mg/kg, ip administered once daily for 15 days measured post-last dose; type: organism-based; conditions: in vivo, 360 h; how it was run: as §4
[20] = system: Leishmania amazonensis; assay: Antileishmanial activity against promastigote stage of Leishmania amazonensis MPRO/BR/1972/M1841-LV-79 infected in Balb/c mouse assessed as decrease in plasma alkaline phosphatase level at 0.13 to 0.25 mg/kg, ip administered once daily for 15 days measured post-last dose; type: functional, organism-based; how it was run: as §4
[21] = system: Leishmania amazonensis; assay: Antileishmanial activity against promastigote stage of Leishmania amazonensis MPRO/BR/1972/M1841-LV-79 infected in Balb/c mouse assessed as decrease in plasma aspartate aminotransferase level at 0.13 to 0.25 mg/kg, ip administered once daily for 15 days measured post-last dose; type: functional, organism-based; how it was run: as §4
[22] = system: Leishmania amazonensis; assay: Antileishmanial activity against promastigote stage of Leishmania amazonensis MPRO/BR/1972/M1841-LV-79 infected in Balb/c mouse assessed as decrease in plasma alanine aminotransferase level at 0.13 to 0.25 mg/kg, ip administered once daily for 15 days measured post-last dose; type: functional, organism-based; how it was run: as §4

Row | SMILES | IC50 [1] | IC50 [2] | CC50 at 24 h [3] | selectivity ratio [4] | selectivity ratio [5] | Activity [9] | also measured
1 | O=C(/N=C(/NCc1ccccc1)Nc1ccc(Br)cc1)c1ccccc1 | 19.6 µM | 5.6 µM | 738 µM | 37.7 | 132 | 86% | Activity [6]: 46%; Activity [7]: Active; Activity [8]: 60%; Activity [10]: 7; Activity [11]: 8; Activity [12]: 6; Ratio [13]: 1.4; Ratio [14]: 1.6; Ratio [15]: 1.2; Activity [16]: Non-Toxic; Activity [17]: Active; Activity [18]: Non-Toxic; Activity [19]: Non-Toxic; Activity [20]: Active; Activity [21]: inactive; Activity [22]: Active
2 | O=C(/N=C(/NCc1ccccc1)Nc1ccc(F)cc1)c1ccccc1 | 21.9 µM | 19 µM | 866 µM | 39.5 | 45.5 | 70% | 
3 | Cc1ccc(N/C(=N\C(=O)c2ccccc2)NCc2ccccc2)cc1 | 20.9 µM | 24.2 µM | 876 µM | 41.9 | 36.2 |  | 
4 | N=C(N)c1ccc(OCCCCCOc2ccc(C(=N)N)cc2)cc1 [PENTAMIDINE] | 7.6 µM | 5.07 µM | 35.7 µM | 4.7 | 7 | 81% | 
5 | O=C(/N=C(/NCc1ccccc1)Nc1ccccc1)c1ccccc1 | 22.6 µM |  | 35.9 µM | 1.6 |  |  | 
6 | O=C(/N=C(/NCc1ccccc1)Nc1ccc(Cl)cc1)c1ccccc1 | 19.7 µM | 41.2 µM | 827 µM | 42 | 20.1 | 19% | 
7 | COc1ccc(N/C(=N\C(=O)c2ccccc2)NCc2ccccc2)cc1 | 25.4 µM | 21.1 µM | 837 µM | 32.9 | 39.6 |  | 
8 | O=C(/N=C(/NCc1ccccc1)Nc1ccc(I)cc1)c1ccccc1 | 15.9 µM | 7.1 µM | 619 µM | 38.9 | 87.1 | 78% | Activity [10]: 3; Activity [11]: 5; Activity [12]: 6; Ratio [13]: 0.6; Ratio [14]: 1; Ratio [15]: 1.2
9 | CC(C)(C)c1ccc(N/C(=N\C(=O)c2ccccc2)NCc2ccccc2)cc1 | 25.9 µM | 17.2 µM | 1120 µM | 43.2 | 65 |  | 
10 | O=C(/N=C(/NCc1ccccc1)Nc1ccc(C(F)(F)F)cc1)c1ccccc1 | 6.8 µM | 21.4 µM | 18.6 µM | 2.7 | 0.8 |  | 
11 | O=C(/N=C(/NCc1ccccc1)Nc1ccc([N+](=O)[O-])cc1)c1ccccc1 | 11.5 µM | 22.1 µM | 802 µM | 69.7 | 36.4 |  | 
